Screening results deposited in PubChem BioAssay by The Scripps Research Institute Molecular Screening Center.
CHRM5 PAM = positive allosteric modulators of human muscarinic M5 receptor. CHO-K1 hM5, Fluo-8 calcium, ACh EC20 PAM; 0% = ACh EC20, 100% = ACh EC100. 360,000 compounds, 0.3% hits. P08912. activation, % at 3 µM. AID 624038;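 active = activation above the run cutoff, the mean activation of all test compounds plus 3 SD, cut at about 18% in these data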
Target sequence (P08912 whole entry, looked up): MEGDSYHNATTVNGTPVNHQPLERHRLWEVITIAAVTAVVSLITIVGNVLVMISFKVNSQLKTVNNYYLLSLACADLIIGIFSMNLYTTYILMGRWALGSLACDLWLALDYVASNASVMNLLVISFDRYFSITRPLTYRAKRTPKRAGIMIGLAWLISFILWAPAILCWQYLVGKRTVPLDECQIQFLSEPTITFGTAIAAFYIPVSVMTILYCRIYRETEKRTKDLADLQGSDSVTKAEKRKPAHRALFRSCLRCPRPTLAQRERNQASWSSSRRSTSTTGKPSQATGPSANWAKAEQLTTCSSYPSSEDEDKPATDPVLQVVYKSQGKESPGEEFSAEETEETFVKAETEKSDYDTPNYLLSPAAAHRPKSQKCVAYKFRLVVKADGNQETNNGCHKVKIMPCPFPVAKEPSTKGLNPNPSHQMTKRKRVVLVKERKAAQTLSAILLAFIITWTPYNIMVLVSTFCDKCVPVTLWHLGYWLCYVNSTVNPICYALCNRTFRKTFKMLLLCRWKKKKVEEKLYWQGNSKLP
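System: CHO-K1 hM5 cells. Reagent: acetylcholine, EC20 level. Compound dosing: single dose, 3 µM nominal final test concentration. Timing: Post-acetylcholine fluorescence recording 140 s. Detection: Fluo-8 calcium fluorescence. Read-out: % activation, ACh-normalized. Benchmarks: ACh EC20 and EC100 wells. Repeats: singlicate, one well per test compound.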
M1 antag = human CHRM1 antagonism; CHO-K1 hM1, Fluo-8 calcium fluorescence, ACh EC80 antagonist; 360,000 compounds, 1.3% hits; inhibition, % at 3 µM; P11229; AID 588852;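 active = percent inhibition above its own plate's cutoff, namely the mean of that plate's compound wells plus 3 SD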;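 also: peak over basal fluorescence ratio during 140 s after agonist addition; 0% = ACh EC80 plus DMSO and 100% = DMSO alone without agonist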
CHRM1 PAM = potentiates human M1 receptor response to acetylcholine | P11229 | 360,000 compounds, 0.088% hits | CHO-K1 hM1, Fluo-8 calcium fluorescence, ACh EC20; 0% = ACh EC20, 100% = maximal ACh | activation, % at 3 µM; in the data active = activation above about 19%, passing the limit was not always enough
CHRM5 antagonist = antagonists of human muscarinic M5 receptor (CHRM5); inhibition, % at 3 µM; AID 624040; P08912; CHO-hM5 cells, Fluo-8 calcium fluorescence, ACh EC80; 360,000 compounds, 0.59% hits;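 active = inhibition above a per-plate cutoff, the mean of that plate's test compounds plus 3 SD, cut at about 27% in these data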;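 also: 0% = acetylcholine EC80 with DMSO and 100% = DMSO without agonist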
M1 ag = human M1 muscarinic receptor agonism. P11229. CHO-K1 hM1, Fluo-8 calcium fluorescence, agonist mode; 0% DMSO, 100% acetylcholine EC100. activation, % at 3 µM. 360,000 compounds, 0.33% hits;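 active = activation above the run's mean compound activation plus 3 SD, cut at about 16% in these data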;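 also: peak over basal fluorescence ratio within a 140 s kinetic read after compound addition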
CHRM5 agonist = agonists of human muscarinic M5 receptor (CHRM5). P08912. activation, % at 3 µM. CHO-K1 hM5 cells, Fluo-8 calcium fluorescence; 0% DMSO wells, 100% maximal acetylcholine response. 360,000 compounds, 0.19% hits;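 active = activation above the run's mean over test compounds plus 3 SD, cut at about 23% in these data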;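 also: signal is peak over basal fluorescence ratio across the kinetic read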
* marks the source's active call; other numbers are inactive results; ! = not confirmed by another sample. Shown are actives, neighbours in structure and some others; about 2.2% of the full set was active somewhere.

SMILES	CHRM5 PAM	M1 antag	CHRM1 PAM	CHRM5 antagonist	M1 ag	CHRM5 agonist
CCCCCCNCc1ccc(Br)cc1	-9	-11	-3	6	16*	-4
CCOC(=O)c1c(C)[nH]c(C(=O)CN2C(=O)NC(C)(C)C2=O)c1C	4	13	-2	-1	-2	-3
COC(=O)[C@@H]1CCCN1C(=O)c1ccc(OC2CCN(Cc3ccccn3)CC2)cc1	10	-22	28*	-3	-4	-6
CCN1C(=O)C(=O)N(CC(=O)Nc2ccccc2Oc2ccccc2)C1=O	0	1	8	-1	1	0
CCN(CC)c1ccc(C(=O)NNC(=O)CCl)cc1	4	-12	11	6	0	-5
CC(C)(C)OC(=O)C[C@H]1C/C=C\C[C@@H](CC(=O)NCCO)C(=O)NCCOC1=O	2	4	0	-4	-5	5
NS(=O)(=O)c1ccc(NS(=O)(=O)c2ccc(NC(=O)c3ccc(-c4ccccc4)cc3)cc2)cc1	-4	-7	-4	1	-4	27*
CN(C)C(=O)CSc1nnc(Cc2ccc([N+](=O)[O-])cc2)o1	-5	-2	-2	8	-5	1
CCCOc1ccc(OCCN2CCCC(C)C2)cc1 (configuration not stated)	1	28*	-23	1	-7	-8
CCN(CC)S(=O)(=O)c1ccc(C(=O)N2CCN=C2SCc2cccnc2)cc1	0	-7	5	2	-4	-4
CCN(CC)CC(=O)NCC1(c2ccccc2)CCOCC1	2	-8	3	-4	-3	-4
CCn1c(SCC(=O)N2CCC(C)CC2)nc2c1c(=O)n(C)c(=O)n2C	5	-31	28*	2	-6	-3
Cc1ccc(NC(=O)CCNC(=O)c2ccccc2Cl)cc1S(=O)(=O)N1CCCCCC1	-14	-3	-2	13	-2	3
CC(=O)c1ccc(N2CCN(C(=O)C3(S(=O)(=O)c4ccc(Cl)cc4)CC3)CC2)cc1	-7	-3	-4	-4	-2	3
COc1ccc(-c2ccc3c(c2)S(=O)(=O)c2cccc(C(=O)N4CCN(C5CCCCC5)CC4)c2C3=O)cc1OC	-32	18	-13	34*	-8	6
COc1ccc(S(=O)(=O)Cc2ccc(C(=O)NCc3ccccc3OC)o2)cc1	-4	2	4	2	6	2
CC1CCN(S(=O)(=O)c2ccc(C(=O)Nc3nnc(-c4ccco4)o3)cc2)CC1	29*	-11	17	-35	3	1
COc1ccccc1C1/C(=C(/O)c2ccccc2)C(=O)C(=O)N1CC(C)O (configuration not stated)	-7	-4	5	5	-2	0
NNC(=O)Cn1c(-c2ccccc2)cc(=O)n2ncnc12	10	-14	10	-4	-4	0
COC(=O)c1ccc(NC(=O)Nc2ccc(F)cc2)cc1	-17	13	-3	21	1	6
CN(C)CCCn1c(SCC(=O)N2c3ccccc3Sc3ccccc32)nc2ccccc2c1=O	-17	39*	-27	20	-15	-7
CC(C)(C)n1nnnc1C(c1cccs1)N1CCN(C/C=C/c2ccccc2)CC1 (configuration not stated)	-22	16	-23	28*	-7	-8
CC(C)CCOc1ccc(Cl)cc1CN1CCOCC1	-8	-2	-3	-4	-2	-1
O=S(=O)(CCN1CCN(C(c2ccccc2)c2ccccc2)CC1)C(F)(F)F	-22	77*	-34	45*	-14	-6
CC(C)(C)OC(=O)NCCCCCNC(=O)c1[nH]cnc1C(=O)N[C@@H](CCCCNC(=O)OC(C)(C)C)C(=O)OC(C)(C)C	-24	30*	-22	22	-6	1
SMILES	CHRM5 PAM	M1 antag	CHRM1 PAM	CHRM5 antagonist	M1 ag	CHRM5 agonist
OC1(c2cccc(C(F)(F)F)c2)CCN(c2ncnc3c2[nH]c2ccc(F)cc23)CC1	-22	36*	-12	31*	-1	1
CCc1ccc(C(O)c2ncc(-c3cccc(C)c3)[nH]2)cc1 (configuration not stated)	-7	3	-4	1	-1	2
O=C(Nc1ccc(OC(F)(F)F)cc1)N1CCc2nc(NCc3cccc(Oc4ccccc4)c3)ncc2C1	-14	43*	-26	17	0	1
CC1C(=O)N2CCCc3cc(NC(=O)C(=O)NCCN4CCOCC4)cc1c32 (configuration not stated)	-4	37*	-14	2	-1	2
Cc1ccc(-c2cc(C(=O)Nc3nn[nH]n3)c3ccccc3n2)cc1	1	-8	11	-3	-5	2
CSc1ncnc2[nH]ccc12	7	-10	3	5	-2	3
O=C(Nc1cccc(/C=C/c2ccccn2)c1)c1ccc(-n2cncn2)c([N+](=O)[O-])c1	-33	20*	-8	24	1	5
COc1ccc(C(C(=O)NC2CCCCC2)N(CC2CCCO2)C(=O)CNC(=O)c2ccco2)cc1 (configuration not stated)	6	-9	5	-11	-2	-3
CCCN1C(=O)S/C(=C\c2ccc(N3CCOCC3)o2)C1=O	0	6	-1	8	-2	-1
CCC1=C(OC(=O)N(CC)CC)N2C(=O)OC(=NCCOC)[C@]2(Cc2ccccc2)[C@H]2C1=CC[C@H]1C(=O)NC(=O)[C@H]12	26*	3	0	-90	-2	7
Cc1ccc(NC(=O)c2ccc(=O)[nH]c2)cc1S(=O)(=O)N1CCCCC1	18	-13	16	-9	-1	-4
O=C(CCN1C(=O)C2C3C=CC(C3)C2C1=O)N1CCN(c2ccccn2)CC1 (configuration not stated)	3	-5	7	-8	-4	1
COc1ccc(NC(=O)N(C)C[C@@H]2OCc3cnnn3CCCC(=O)N([C@H](C)CO)C[C@@H]2C)cc1	8	1	3	-13	-1	0
O=C(CN1CCc2cc3c(cc2C1)OCCCO3)Nc1ccc(S(=O)(=O)N2CCCC2)cc1	-3	50*	-22	3	-3	-10
Cc1ccc(S(=O)(=O)N2[C@@H](c3cccc(Cl)c3)C(C(=O)OC(C)(C)C)=CC[C@H]2c2cccc(Cl)c2)cc1	5	-3	4	-5	-4	3
Cc1ccccc1C(=O)NC1CC2CCCC(C1)N2CC(C)C (configuration not stated)	-9	66*	-28	8	-9	-1
